Experimental data gathered from unrelated publications.
Protocols differ between the studies behind these lines. Values after ≈ are worked out from the molar mass of the structure shown.
Organism: Escherichia coli

CCN1CCN(C(=O)N[C@@H](C(=O)N[C@@H]2C(=O)N3[C@@H]2SC(C)(C)[C@@H]3C(=O)O)c2ccccc2)C(=O)C1=O — inhibition zone (microbial growth, well diffusion; BW25113; 200 µM): 19 mm
COc1cc(C=Cc2cc(-c3ccccc3)nc(O)n2)ccc1O — inhibition zone (microbial growth, disc diffusion; ATCC25922; 500 µg/mL): 19.7 mm
CC1(C)SC2C(NC(=O)C(NC(=O)C3=C(O)C(Cc4ccccc4)NC3=O)c3ccccc3)C(=O)N2C1C(=O)O (stereo not drawn) — inhibition zone (microbial growth, well diffusion; BW25113; 200 µM): 12 mm
COc1c(C)c(OC(C)=O)c(C)c(OC(C)=O)c1C(=O)/C=C/c1ccccc1 — MBC (microbial killing, broth dilution; ATCC25922): > 5000 µg/mL
N=C(N)c1ccc(OCCCCCCCCOc2ccc(C(=N)N)cc2)cc1 — MIC (microbial growth; BW25113): 50 µg/mL (≈ 131 µM)
O=c1cccccc1SSc1cccccc1=O — MIC80 (microbial growth, broth dilution; ATCC35218): 19.8 µM (≈ 5.43 µg/mL)
CC(C)Oc1c(NC(=O)c2ccc(NC(=O)[C@H](CC(N)=O)NC(=O)c3ccc(NC(=O)c4ccc(C#N)cc4)cc3)cc2)ccc(C(=O)NC2CCNCC2)c1O — MIC (microbial growth; DSM1116): > 64 µg/mL
CCCCCCCCCCCCCC(O)CC(O)CO (stereo not drawn) — IC50 (microbial growth, broth dilution; ATCC35218): > 200 µg/mL
Cc1sc(C)c(-c2ccc(O)c(O)c2)c1Br — IC50 (microbial growth; AS19; 10 h): 10.8 µM
COc1cc(C=Cc2cc(-c3ccc(N(C)C)cc3)nc(O)n2)ccc1O — inhibition zone (microbial growth, disc diffusion; ATCC25922; 500 µg/mL): 11 mm
CC(C)Oc1c(NC(=O)c2ccc(NC(=O)[C@H](CC(N)=O)NC(=O)c3cccc(NC(=O)c4ccc(C#N)cc4)c3)cc2)ccc(C(=O)Nc2ccc(C(=O)O)cc2)c1O — MIC (microbial growth; DSM1116): > 64 µg/mL
Cc1ccc(C(C)C)cc1OCc1cn(-c2ccc([N+](=O)[O-])cc2)nn1 — IC50 (microbial growth, broth dilution; ATCC25922): 532 µg/mL
N=C(N)c1cccc(OCc2ccc(COc3cccc(C(=N)N)c3)cc2)c1 — MIC (microbial growth, broth dilution; ATCC25922): 200 µg/mL (≈ 534 µM)
COc1ccc(-c2nc3ccccc3n2Cc2ccccc2)cc1OC — MIC (microbial growth, broth dilution; ATCC25922): 64 µg/mL (≈ 186 µM)
COc1c(C)c(OC)c2c(c1C)OC(c1ccccc1)CC2=O (stereo not drawn) — MBC (microbial killing, broth dilution; ATCC25922): > 5000 µg/mL
Clc1ccc(-n2cc(COc3cccc4cccnc34)nn2)cc1 — IC50 (microbial growth, broth dilution; ATCC25922): 470 µg/mL
CC(C)Oc1c(NC(=O)c2ccc(NC(=O)[C@H](CC(N)=O)NC(=O)c3ccc(NC(=O)c4ccc(C#N)cc4)cc3)cc2)ccc(C(=O)N[C@@H]2CONC2=O)c1O — MIC (microbial growth; DSM1116): > 64 µg/mL
O=C(Sc1cccccc1=O)c1ccc(C(F)(F)F)cc1 — MIC80 (microbial growth, broth dilution; ATCC35218): 66.7 µM (≈ 20.7 µg/mL)
O=S(=O)(Oc1cccc2cccnc12)c1cccs1 — IC50 (microbial growth, broth dilution; ATCC25922): 165 µg/mL
C[C@H]1NCc2cc(-c3ccc4c(=O)c(C(=O)O)cn(C5CC5)c4c3OC(F)F)ccc21 — MIC50 (microbial growth, broth dilution): ≤ 0.03 µg/mL
COc1ccc(-n2cc(COc3cccc4cccnc34)nn2)cc1 — IC50 (microbial growth, broth dilution; ATCC25922): 376 µg/mL
Clc1ccc(-c2nc3ccccc3n2Cc2ccccc2)cc1 — MIC (microbial growth, broth dilution; ATCC25922): 128 µg/mL (≈ 401 µM)
C#CCCCCCCCCCCCC(O)CC(O)CO (stereo not drawn) — IC50 (microbial growth, broth dilution; ATCC35218): > 200 µg/mL
O=C(N[C@H](CO)[C@H](O)c1ccc([N+](=O)[O-])cc1)C(Cl)Cl — MIC90 (microbial growth; ATCC 8739, ATCC8739): 3.9 µg/mL (≈ 12.1 µM)
CC[C@H](C)[C@H](NC(=O)OCC1c2ccccc2-c2ccccc21)C(=O)Sc1cccccc1=O — MIC80 (microbial growth, broth dilution; ATCC35218): > 100 µM
CCCCCCCC(=O)Oc1c(C)c(O)c(C(=O)/C=C/c2ccccc2)c(OC)c1C — MBC (microbial killing, broth dilution; ATCC25922): > 5000 µg/mL
N=C(N)c1ccc(OCCC(CCOc2ccc(C(=N)N)cc2)c2ccccc2)cc1 (stereo not drawn) — MIC (microbial growth, broth dilution; ATCC25922): > 200 µg/mL
COc1c(C)c(OS(=O)(=O)c2ccc3ccccc3c2)c(C)c(OS(=O)(=O)c2ccc3ccccc3c2)c1C(=O)/C=C/c1ccccc1 — MBC (microbial killing, broth dilution; ATCC25922): > 5000 µg/mL
c1ccc(-n2cc(COc3cccc4cccnc34)nn2)cc1 — IC50 (microbial growth, broth dilution; ATCC25922): 408 µg/mL
O=C(N/N=C/c1ccc([N+](=O)[O-])o1)c1ccc(O)cc1 — MIC90 (microbial growth; ATCC35218): 0.98 µg/mL (≈ 3.56 µM)
COc1ccc(-c2nc3ccc(C)cc3[nH]2)cc1OC — MIC (microbial growth, broth dilution; ATCC25922): 64 µg/mL (≈ 239 µM)
CC1(C)SC2C(NC(=O)C(NC(=O)C3=C(O)C4CCCN4C3=O)c3ccccc3)C(=O)N2C1C(=O)O (stereo not drawn) — inhibition zone (microbial growth, well diffusion; BW25113; 200 µM): 11 mm
COc1c(N2C[C@@H]3CCCN[C@@H]3C2)c(F)cc2c(=O)c(C(=O)O)cn(C3CC3)c12 — MIC90 (microbial growth; ATCC 8739, ATCC8739): 0.06 µg/mL (≈ 0.149 µM)
CC1(C)S[C@@H]2[C@H](NC(=O)[C@H](N)c3ccc(O)cc3)C(=O)N2[C@H]1C(=O)O — inhibition zone (microbial growth, disc diffusion; ATCC25922; 250 µg/mL): 11.2 mm
Cc1ccc2nc(-c3ccc([N+](=O)[O-])cc3)n(Cc3ccccc3)c2c1 — MIC (microbial growth, broth dilution; ATCC25922): 64 µg/mL (≈ 186 µM)
Oc1ccc(-c2cc(Cl)sc2Cl)cc1O — IC50 (microbial growth; AS19; 10 h): 6.1 µM
Cc1ccc(-n2cc(COC3=CC(=O)c4ccccc4C3=O)nn2)cc1 — IC50 (microbial growth, broth dilution; ATCC25922): 224 µg/mL
O=C(O)c1cn(C2CC2)c2cc(N3CCNCC3)c(F)cc2c1=O — inhibition zone (microbial growth, disc diffusion; 100 µg/mL, 24 h): 17 mm
Cc1ccc(-n2cc(COc3cc(C(C)C)ccc3C)nn2)cc1 — IC50 (microbial growth, broth dilution; ATCC25922): 289 µg/mL
N=C(N)c1ccccc1OCc1ccccc1COc1ccccc1C(=N)N — MIC (microbial growth; BW25113): > 200 µg/mL
Cc1ccc(C(C)C)cc1O — IC50 (microbial growth, broth dilution; ATCC25922): 96.2 µg/mL
N=C(N)c1cccc(OCc2cccc(COc3cccc(C(=N)N)c3)c2)c1 — MIC (microbial growth; BW25113): > 200 µg/mL
